In brackets after ≈: the same amount, converted by molar mass.
Experiments:
Assay type in all cases: functional
[1] = tested on: Enterococcus faecalis; experiment: Antibacterial activity against vancomycin resistant Enterococcus faecalis NCTC12204 measured after overnight incubation by microbroth dilution method
How it was run: (§1)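 Microbroth dilution: DMSO stocks diluted in water, 2-fold series. Overnight TSB cultures back-diluted to OD 0.01 and mixed 1:1 with compound. Incubated overnight at 37 °C; MIC taken as lowest concentration without visible growth (<0.1 OD600). Run in duplicate; matching DMSO levels checked for effect on growth.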

[2] = tested on: Enterococcus faecalis; experiment: Antibacterial activity against vancomycin resistant Enterococcus faecalis NCTC12201 measured after overnight incubation by microbroth dilution method; how it was run: as §1
[3] = tested on: Enterococcus faecalis; experiment: Antibacterial activity against vancomycin sensitive Enterococcus faecalis NCTC775 measured after overnight incubation by microbroth dilution method; how it was run: as §1
[4] = tested on: Staphylococcus aureus; experiment: Antibacterial activity against methicillin-resistant Staphylococcus aureus EMRSA15 measured after overnight incubation by microbroth dilution method; how it was run: as §1
[5] = tested on: Staphylococcus aureus; experiment: Antibacterial activity against methicillin-sensitive Staphylococcus aureus ATCC 9144 measured after overnight incubation by microbroth dilution method; how it was run: as §1
[6] = tested on: Staphylococcus aureus; experiment: Antibacterial activity against methicillin-resistant Staphylococcus aureus MRSA252 measured after overnight incubation by microbroth dilution method; how it was run: as §1
[7] = tested on: Staphylococcus aureus; experiment: Antibacterial activity against methicillin sensitive Staphylococcus aureus NCTC 6571 measured after overnight incubation by microbroth dilution method; how it was run: as §1
[8] = tested on: Staphylococcus aureus; experiment: Antibacterial activity against methicillin resistant Staphylococcus aureus NCTC13616 measured after overnight incubation by microbroth dilution method; how it was run: as §1
[9] = tested on: Staphylococcus aureus; experiment: Antibacterial activity against methicillin resistant Staphylococcus aureus NCTC13277 measured after overnight incubation by microbroth dilution method; how it was run: as §1
[10] = tested on: Klebsiella pneumoniae; experiment: Antibacterial activity against Klebsiella pneumoniae NCTC13368 measured after overnight incubation by microbroth dilution method
How it was run: (§2)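 Microbroth dilution MIC. Compound DMSO stocks were diluted in water as a 2-fold series. Overnight TSB cultures were back-diluted to OD 0.01 and mixed 1:1 with compound. Plates were incubated overnight at 37 °C. MIC was the lowest concentration without visible growth (<0.1 OD600), run in duplicate.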

[11] = tested on: Klebsiella pneumoniae; experiment: Antibacterial activity against Klebsiella pneumoniae M6 measured after overnight incubation by microbroth dilution method; how it was run: as §2
[12] = tested on: Acinetobacter baumannii; experiment: Antibacterial activity against Acinetobacter baumannii AYE measured after overnight incubation by microbroth dilution method; how it was run: as §2
[13] = tested on: Acinetobacter baumannii; experiment: Antibacterial activity against Acinetobacter baumannii ATCC 17978 measured after overnight incubation by microbroth dilution method; how it was run: as §2
[14] = tested on: Pseudomonas aeruginosa; experiment: Antibacterial activity against Pseudomonas aeruginosa PAO1 measured after overnight incubation by microbroth dilution method; how it was run: as §2
[15] = tested on: Pseudomonas aeruginosa; experiment: Antibacterial activity against Pseudomonas aeruginosa NCTC13437 measured after overnight incubation by microbroth dilution method; how it was run: as §2
[16] = tested on: Escherichia coli; experiment: Antibacterial activity against Escherichia coli NCTC12923 measured after overnight incubation by microbroth dilution method; how it was run: as §2

SMILES	MIC [1]	MIC [2]	MIC [3]	MIC [4]	MIC [5]	MIC [6]	MIC [7]	MIC [8]	MIC [9]	MIC [10]	MIC [11]	MIC [12]	MIC [13]	MIC [14]	MIC [15]	MIC [16]
Cc1cc(CNCc2ccccc2)c(C)n1-c1ccc(F)cc1	32 µg/mL (≈ 104 µM)	64 µg/mL (≈ 208 µM)	64 µg/mL (≈ 208 µM)	> 128 µg/mL	> 128 µg/mL	64 µg/mL (≈ 208 µM)	–	–	–	–	–	–	–	–	–	–
Cc1cc(CNCCc2ccccc2)c(C)n1-c1ccc(Cl)cc1	8 µg/mL (≈ 23.6 µM)	16 µg/mL (≈ 47.2 µM)	32 µg/mL (≈ 94.4 µM)	32 µg/mL (≈ 94.4 µM)	32 µg/mL (≈ 94.4 µM)	32 µg/mL (≈ 94.4 µM)	–	–	–	–	–	–	–	–	–	–
Cc1cc(CN2CCN(C3CC4CCC3C4)CC2)c(C)n1-c1ccc(Cl)cc1 (stereo unspecified)	32 µg/mL (≈ 80.4 µM)	32 µg/mL (≈ 80.4 µM)	64 µg/mL (≈ 161 µM)	64 µg/mL (≈ 161 µM)	64 µg/mL (≈ 161 µM)	64 µg/mL (≈ 161 µM)	–	–	–	–	–	–	–	–	–	–
Cc1cc(CN2CCN(C3C4CC5CC(C4)CC3C5)CC2)c(C)n1-c1ccccc1F (stereo unspecified)	32 µg/mL (≈ 75.9 µM)	32 µg/mL (≈ 75.9 µM)	32 µg/mL (≈ 75.9 µM)	32 µg/mL (≈ 75.9 µM)	32 µg/mL (≈ 75.9 µM)	32 µg/mL (≈ 75.9 µM)	–	–	–	–	–	–	–	–	–	–
Cc1cc(CN2CCN(C3CCCCC3)CC2)c(C)n1-c1ccc(Cl)cc1	128 µg/mL (≈ 332 µM)	128 µg/mL (≈ 332 µM)	128 µg/mL (≈ 332 µM)	> 128 µg/mL	128 µg/mL (≈ 332 µM)	> 128 µg/mL	–	–	–	–	–	–	–	–	–	–
Cc1cc(CNOCc2ccccc2)c(C)n1-c1ccc(F)cc1	> 64 µg/mL	> 64 µg/mL	> 64 µg/mL	> 64 µg/mL	> 64 µg/mL	> 64 µg/mL	–	–	–	–	–	–	–	–	–	–
Cc1cccc(-n2c(C)cc(CN3CCN(C4C5CC6CC(C5)CC4C6)CC3)c2C)c1 (stereo unspecified)	64 µg/mL (≈ 153 µM)	64 µg/mL (≈ 153 µM)	64 µg/mL (≈ 153 µM)	64 µg/mL (≈ 153 µM)	64 µg/mL (≈ 153 µM)	64 µg/mL (≈ 153 µM)	–	–	–	–	–	–	–	–	–	–
Cc1ccc(CNCc2cc(C)n(-c3ccc(Cl)cc3)c2C)cc1	32 µg/mL (≈ 94.4 µM)	64 µg/mL (≈ 189 µM)	64 µg/mL (≈ 189 µM)	64 µg/mL (≈ 189 µM)	64 µg/mL (≈ 189 µM)	64 µg/mL (≈ 189 µM)	–	–	–	–	–	–	–	–	–	–
Cc1cc(CNC2C3CC4CC(C3)CC2C4)c(C)n1-c1ccc(Cl)cc1 (stereo unspecified)	64 µg/mL (≈ 173 µM)	128 µg/mL (≈ 347 µM)	128 µg/mL (≈ 347 µM)	> 128 µg/mL	128 µg/mL (≈ 347 µM)	128 µg/mL (≈ 347 µM)	–	–	–	–	–	–	–	–	–	–
Cc1cc(CN2CCN(C3C4CC5CC(C4)CC3C5)CC2)c(C)n1-c1ccc(C(C)C)cc1 (stereo unspecified)	8 µg/mL (≈ 17.9 µM)	8 µg/mL (≈ 17.9 µM)	16 µg/mL (≈ 35.9 µM)	32 µg/mL (≈ 71.8 µM)	32 µg/mL (≈ 71.8 µM)	32 µg/mL (≈ 71.8 µM)	–	–	–	–	–	–	–	–	–	–
Cc1c(CNC2CCCCC2)cc(-c2ccc(Cl)cc2)n1-c1ccc(Cl)cc1Cl	2 µg/mL (≈ 4.47 µM)	4 µg/mL (≈ 8.93 µM)	4 µg/mL (≈ 8.93 µM)	–	–	–	4 µg/mL (≈ 8.93 µM)	4 µg/mL (≈ 8.93 µM)	4 µg/mL (≈ 8.93 µM)	> 128 µg/mL	> 128 µg/mL	> 128 µg/mL	128 µg/mL (≈ 286 µM)	> 128 µg/mL	> 128 µg/mL	> 128 µg/mL
Cc1c(CNC(C)C)cc(-c2ccc(Cl)cc2)n1-c1ccc(Cl)cc1	4 µg/mL (≈ 10.7 µM)	8 µg/mL (≈ 21.4 µM)	8 µg/mL (≈ 21.4 µM)	–	–	–	8 µg/mL (≈ 21.4 µM)	8 µg/mL (≈ 21.4 µM)	8 to 16 µg/mL (≈ 21.4 to 42.9 µM)	> 128 µg/mL	> 128 µg/mL	64 µg/mL (≈ 171 µM)	32 µg/mL (≈ 85.7 µM)	> 128 µg/mL	> 128 µg/mL	32 to 128 µg/mL (≈ 85.7 to 343 µM)
Cc1cc(CN2CCN(C3C4CC5CC(C4)CC3C5)CC2)c(C)n1-c1ccc(Cl)cc1 (stereo unspecified)	16 µg/mL (≈ 36.5 µM)	16 µg/mL (≈ 36.5 µM)	16 µg/mL (≈ 36.5 µM)	32 µg/mL (≈ 73 µM)	16 µg/mL (≈ 36.5 µM)	32 µg/mL (≈ 73 µM)	–	–	–	–	–	–	–	–	–	–
Cc1cc(CNCc2ccc(Cl)cc2)c(C)n1-c1ccc(Cl)cc1	8 µg/mL (≈ 22.3 µM)	16 µg/mL (≈ 44.5 µM)	32 µg/mL (≈ 89.1 µM)	32 µg/mL (≈ 89.1 µM)	32 µg/mL (≈ 89.1 µM)	32 µg/mL (≈ 89.1 µM)	–	–	–	–	–	–	–	–	–	–
Cc1c(CNC2CCCCC2)cc(-c2ccc(C(C)(C)C)cc2)n1-c1ccc(Cl)cc1	2 µg/mL (≈ 4.6 µM)	2 µg/mL (≈ 4.6 µM)	4 µg/mL (≈ 9.19 µM)	–	–	–	4 µg/mL (≈ 9.19 µM)	4 µg/mL (≈ 9.19 µM)	4 µg/mL (≈ 9.19 µM)	> 128 µg/mL	> 128 µg/mL	> 128 µg/mL	> 128 µg/mL	> 128 µg/mL	> 128 µg/mL	> 128 µg/mL
Cc1c(CNC2CCC(N)CC2)cc(-c2ccc(Cl)cc2)n1-c1ccc(Cl)cc1 (stereo unspecified)	4 µg/mL (≈ 9.34 µM)	8 µg/mL (≈ 18.7 µM)	8 µg/mL (≈ 18.7 µM)	–	–	–	8 µg/mL (≈ 18.7 µM)	8 µg/mL (≈ 18.7 µM)	8 µg/mL (≈ 18.7 µM)	32 µg/mL (≈ 74.7 µM)	16 µg/mL (≈ 37.3 µM)	32 µg/mL (≈ 74.7 µM)	16 µg/mL (≈ 37.3 µM)	32 µg/mL (≈ 74.7 µM)	32 µg/mL (≈ 74.7 µM)	8 µg/mL (≈ 18.7 µM)
Cc1ccc(C)c(-n2c(-c3ccc(Cl)cc3)cc(CNC3CCCCC3)c2C)c1	2 µg/mL (≈ 4.91 µM)	4 µg/mL (≈ 9.83 µM)	4 µg/mL (≈ 9.83 µM)	–	–	–	4 µg/mL (≈ 9.83 µM)	4 µg/mL (≈ 9.83 µM)	8 µg/mL (≈ 19.7 µM)	> 128 µg/mL	> 128 µg/mL	> 128 µg/mL	64 µg/mL (≈ 157 µM)	> 128 µg/mL	> 128 µg/mL	> 128 µg/mL
Cc1c(CNC2CCC(O)CC2)cc(-c2ccc(Cl)cc2)n1-c1ccc(Cl)cc1 (stereo unspecified)	8 µg/mL (≈ 18.6 µM)	16 µg/mL (≈ 37.3 µM)	16 µg/mL (≈ 37.3 µM)	–	–	–	16 µg/mL (≈ 37.3 µM)	16 µg/mL (≈ 37.3 µM)	16 µg/mL (≈ 37.3 µM)	> 128 µg/mL	> 128 µg/mL	128 µg/mL (≈ 298 µM)	64 µg/mL (≈ 149 µM)	> 128 µg/mL	> 128 µg/mL	> 128 µg/mL
Cc1c(CNCCNc2ccccc2)cc(-c2ccc(Cl)cc2)n1-c1ccc(Cl)cc1	4 to 8 µg/mL (≈ 8.88 to 17.8 µM)	4 µg/mL (≈ 8.88 µM)	4 µg/mL (≈ 8.88 µM)	–	–	–	4 to 8 µg/mL (≈ 8.88 to 17.8 µM)	4 to 8 µg/mL (≈ 8.88 to 17.8 µM)	4 to 8 µg/mL (≈ 8.88 to 17.8 µM)	> 128 µg/mL	> 128 µg/mL	> 128 µg/mL	> 128 µg/mL	> 128 µg/mL	> 128 µg/mL	> 128 µg/mL
Cc1c(CNC2CCC(NC(=N)N)CC2)cc(-c2ccc(Cl)cc2)n1-c1ccc([N+](=O)[O-])cc1 (stereo unspecified)	16 µg/mL (≈ 33.3 µM)	64 µg/mL (≈ 133 µM)	32 µg/mL (≈ 66.5 µM)	–	–	–	4 µg/mL (≈ 8.32 µM)	8 µg/mL (≈ 16.6 µM)	8 µg/mL (≈ 16.6 µM)	> 128 µg/mL	> 128 µg/mL	> 128 µg/mL	64 µg/mL (≈ 133 µM)	> 128 µg/mL	> 128 µg/mL	64 µg/mL (≈ 133 µM)

— ChEMBL document CHEMBL4359823, “Switching on the activity of 1,5-diaryl-pyrrole derivatives against drug-resistant ESKAPE bacteria: Structure-activity relationships and mode of action studies” (Eur J Med Chem, 2019)
